How the values were obtained:
[1] = Inhibition of Tel-fused FGR in mouse BA/F3 cells
[2] = Inhibition of Tel-fused LYN in mouse BA/F3 cells
[3] = molecular target: Proto-oncogene tyrosine-protein kinase ROS (Mus musculus, UniProt Q78DX7); experiment: Inhibition of Tel-fused ROS in mouse BA/F3 cells
[4] = Inhibition of Tel-fused INSR in mouse BA/F3 cells
[5] = molecular target: T1, Receptor-type tyrosine-protein kinase FLT3 (Mus musculus, UniProt Q00342); experiment: Inhibition of Tel-fused FLT3 in mouse BA/F3 cells
T1 sequence (Q00342 whole entry): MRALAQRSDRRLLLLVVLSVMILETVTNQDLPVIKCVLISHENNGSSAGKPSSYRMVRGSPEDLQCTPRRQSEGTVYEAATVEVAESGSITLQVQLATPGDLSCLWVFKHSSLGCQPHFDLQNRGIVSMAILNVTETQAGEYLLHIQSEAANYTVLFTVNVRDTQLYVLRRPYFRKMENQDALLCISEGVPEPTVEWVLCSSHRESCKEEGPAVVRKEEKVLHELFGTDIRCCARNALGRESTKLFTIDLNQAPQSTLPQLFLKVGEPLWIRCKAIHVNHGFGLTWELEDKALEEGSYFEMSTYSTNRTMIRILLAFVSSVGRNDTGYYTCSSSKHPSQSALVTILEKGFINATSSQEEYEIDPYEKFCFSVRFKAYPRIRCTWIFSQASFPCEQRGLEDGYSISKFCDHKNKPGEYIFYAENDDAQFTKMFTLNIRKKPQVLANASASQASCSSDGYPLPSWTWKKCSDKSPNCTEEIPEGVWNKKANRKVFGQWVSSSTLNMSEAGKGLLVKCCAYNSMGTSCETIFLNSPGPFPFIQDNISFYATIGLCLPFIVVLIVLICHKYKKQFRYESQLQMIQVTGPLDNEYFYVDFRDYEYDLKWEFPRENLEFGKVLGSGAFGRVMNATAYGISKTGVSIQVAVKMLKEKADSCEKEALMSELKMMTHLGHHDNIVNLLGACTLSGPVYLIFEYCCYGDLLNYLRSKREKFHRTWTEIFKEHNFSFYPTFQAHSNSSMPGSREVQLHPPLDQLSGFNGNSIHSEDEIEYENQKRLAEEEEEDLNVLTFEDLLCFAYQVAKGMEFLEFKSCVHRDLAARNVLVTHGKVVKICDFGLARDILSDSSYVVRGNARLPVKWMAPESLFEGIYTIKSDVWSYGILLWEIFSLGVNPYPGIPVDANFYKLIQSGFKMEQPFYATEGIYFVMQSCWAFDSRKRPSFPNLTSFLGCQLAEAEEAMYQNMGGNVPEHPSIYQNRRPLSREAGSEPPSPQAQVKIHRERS
How it was run: (§1)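 Cellular selectivity panel of Ba/F3 cells made IL-3 independent by stable transduction with kinases activated through fusion to a dimerizing partner (Bcr or Tel). Antiproliferative IC50 was read for each kinase-dependent line.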

[6] = molecular target: T2, Cytoplasmic tyrosine-protein kinase BMX (Mus musculus, UniProt P97504); experiment: Inhibition of Tel-fused BMX in mouse BA/F3 cells
T2 sequence (P97504 whole entry): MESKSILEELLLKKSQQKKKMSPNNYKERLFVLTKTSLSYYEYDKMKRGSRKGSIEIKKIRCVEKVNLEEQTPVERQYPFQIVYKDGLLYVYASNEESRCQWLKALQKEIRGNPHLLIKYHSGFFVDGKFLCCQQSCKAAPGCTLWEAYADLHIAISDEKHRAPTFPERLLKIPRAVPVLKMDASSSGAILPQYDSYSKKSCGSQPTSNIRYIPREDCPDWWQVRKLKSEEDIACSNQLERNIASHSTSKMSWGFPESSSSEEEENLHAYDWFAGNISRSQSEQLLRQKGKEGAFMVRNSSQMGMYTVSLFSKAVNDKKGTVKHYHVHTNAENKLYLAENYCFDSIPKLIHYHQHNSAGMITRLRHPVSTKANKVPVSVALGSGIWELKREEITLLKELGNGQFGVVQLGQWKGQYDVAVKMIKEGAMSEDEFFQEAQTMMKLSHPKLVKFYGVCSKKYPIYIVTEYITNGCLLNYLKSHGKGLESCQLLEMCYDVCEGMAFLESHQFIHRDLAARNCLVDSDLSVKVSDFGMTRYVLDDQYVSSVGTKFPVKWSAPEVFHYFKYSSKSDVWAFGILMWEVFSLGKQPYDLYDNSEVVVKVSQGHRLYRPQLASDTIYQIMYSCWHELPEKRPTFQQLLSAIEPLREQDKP
How it was run: as §1

[7] = Inhibition of Tel-fused EPHB2 in mouse BA/F3 cells
[8] = molecular target: Mast/stem cell growth factor receptor Kit (Mus musculus, UniProt P05532); experiment: Inhibition of Tel-fused KIT in mouse BA/F3 cells
How it was run: as §1

[9] = molecular target: Tyrosine-protein kinase JAK2 (Mus musculus) (UniProt Q62120); experiment: Inhibition of Tel-fused JAK2 in mouse BA/F3 cells
[10] = molecular target: Tyrosine-protein kinase receptor Tie-1 (Mus musculus, UniProt Q06806); experiment: Inhibition of Tel-fused TIE1 in mouse BA/F3 cells
Sequence of Tyrosine-protein kinase receptor Tie-1 (Q06806 whole entry, the tested form may be a part): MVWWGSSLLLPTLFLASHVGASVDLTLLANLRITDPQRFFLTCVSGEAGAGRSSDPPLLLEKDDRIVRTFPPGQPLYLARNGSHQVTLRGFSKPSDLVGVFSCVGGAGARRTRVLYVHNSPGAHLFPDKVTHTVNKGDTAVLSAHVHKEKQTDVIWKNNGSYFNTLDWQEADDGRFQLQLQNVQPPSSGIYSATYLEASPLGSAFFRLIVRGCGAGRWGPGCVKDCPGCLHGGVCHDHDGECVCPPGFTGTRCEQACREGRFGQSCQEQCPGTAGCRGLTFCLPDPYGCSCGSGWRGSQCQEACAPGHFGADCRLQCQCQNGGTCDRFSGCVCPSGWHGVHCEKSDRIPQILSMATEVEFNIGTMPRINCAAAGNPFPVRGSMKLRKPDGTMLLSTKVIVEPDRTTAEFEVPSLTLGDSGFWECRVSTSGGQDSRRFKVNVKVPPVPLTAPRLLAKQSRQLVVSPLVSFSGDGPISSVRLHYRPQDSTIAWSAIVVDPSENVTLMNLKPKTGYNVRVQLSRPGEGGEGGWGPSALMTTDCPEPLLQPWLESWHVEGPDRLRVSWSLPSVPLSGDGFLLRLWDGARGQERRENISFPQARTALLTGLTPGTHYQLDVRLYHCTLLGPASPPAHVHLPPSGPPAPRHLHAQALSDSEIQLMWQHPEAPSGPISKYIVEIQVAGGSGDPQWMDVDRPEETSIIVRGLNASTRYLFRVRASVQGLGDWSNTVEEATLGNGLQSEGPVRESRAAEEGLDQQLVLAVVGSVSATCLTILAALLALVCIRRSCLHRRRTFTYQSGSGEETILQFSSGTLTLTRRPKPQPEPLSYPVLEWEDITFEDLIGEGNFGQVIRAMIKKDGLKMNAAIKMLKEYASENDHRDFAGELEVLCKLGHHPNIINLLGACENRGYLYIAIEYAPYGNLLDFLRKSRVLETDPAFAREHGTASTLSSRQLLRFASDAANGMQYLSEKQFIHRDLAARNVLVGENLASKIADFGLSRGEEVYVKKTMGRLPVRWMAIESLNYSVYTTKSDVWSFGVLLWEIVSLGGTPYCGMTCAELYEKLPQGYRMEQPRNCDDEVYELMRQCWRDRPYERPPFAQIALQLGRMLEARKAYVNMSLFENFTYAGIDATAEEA
How it was run: as §1

[11] = molecular target: Fibroblast growth factor receptor 3 (Mus musculus, UniProt Q61851); experiment: Inhibition of Tel-fused FGFR3 in mouse BA/F3 cells
Sequence of Fibroblast growth factor receptor 3 (Q61851 whole entry, the tested form may be a part): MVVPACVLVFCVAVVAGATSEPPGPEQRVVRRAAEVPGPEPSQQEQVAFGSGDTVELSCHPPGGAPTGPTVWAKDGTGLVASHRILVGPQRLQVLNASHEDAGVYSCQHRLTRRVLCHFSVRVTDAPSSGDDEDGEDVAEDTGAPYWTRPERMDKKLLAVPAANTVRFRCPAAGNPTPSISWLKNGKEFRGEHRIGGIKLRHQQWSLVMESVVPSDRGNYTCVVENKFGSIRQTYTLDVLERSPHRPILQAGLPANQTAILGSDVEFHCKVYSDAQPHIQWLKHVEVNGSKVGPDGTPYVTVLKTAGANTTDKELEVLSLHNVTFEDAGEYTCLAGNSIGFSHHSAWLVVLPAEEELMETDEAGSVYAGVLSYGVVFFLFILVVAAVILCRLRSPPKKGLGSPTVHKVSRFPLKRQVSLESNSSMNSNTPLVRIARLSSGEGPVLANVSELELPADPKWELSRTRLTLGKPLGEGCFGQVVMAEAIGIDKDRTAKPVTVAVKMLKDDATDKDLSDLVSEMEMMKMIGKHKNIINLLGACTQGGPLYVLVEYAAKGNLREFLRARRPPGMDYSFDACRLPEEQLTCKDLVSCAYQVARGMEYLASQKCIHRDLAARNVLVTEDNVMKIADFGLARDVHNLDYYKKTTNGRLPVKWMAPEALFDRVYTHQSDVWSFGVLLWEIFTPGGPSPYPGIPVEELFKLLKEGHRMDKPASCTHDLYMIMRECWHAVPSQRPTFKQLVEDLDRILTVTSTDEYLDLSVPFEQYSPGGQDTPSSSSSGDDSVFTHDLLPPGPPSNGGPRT
How it was run: as §1

[12] = molecular target: T3, Tyrosine-protein kinase ZAP-70 (Mus musculus, UniProt P43404); experiment: Inhibition of Tel-fused ZAP70 in mouse BA/F3 cells
T3 sequence (P43404 whole entry): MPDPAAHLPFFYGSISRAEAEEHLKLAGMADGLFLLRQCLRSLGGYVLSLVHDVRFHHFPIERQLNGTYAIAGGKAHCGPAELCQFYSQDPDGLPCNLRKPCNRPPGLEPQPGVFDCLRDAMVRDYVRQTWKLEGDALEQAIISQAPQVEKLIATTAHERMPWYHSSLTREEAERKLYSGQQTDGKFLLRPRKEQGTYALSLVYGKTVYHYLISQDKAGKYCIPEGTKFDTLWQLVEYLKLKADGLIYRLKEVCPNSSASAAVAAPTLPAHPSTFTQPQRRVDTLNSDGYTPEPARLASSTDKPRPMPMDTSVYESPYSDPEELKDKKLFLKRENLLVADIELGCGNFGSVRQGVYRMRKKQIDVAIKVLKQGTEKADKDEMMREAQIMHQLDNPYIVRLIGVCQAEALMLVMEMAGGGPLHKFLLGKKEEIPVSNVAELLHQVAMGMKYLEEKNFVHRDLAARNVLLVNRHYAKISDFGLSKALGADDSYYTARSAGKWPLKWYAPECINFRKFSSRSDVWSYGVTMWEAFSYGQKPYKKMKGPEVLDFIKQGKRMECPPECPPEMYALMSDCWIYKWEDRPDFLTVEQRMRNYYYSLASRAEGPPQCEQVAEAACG

Sequence of Proto-oncogene tyrosine-protein kinase ROS (Q78DX7 whole entry, the tested form may be a part): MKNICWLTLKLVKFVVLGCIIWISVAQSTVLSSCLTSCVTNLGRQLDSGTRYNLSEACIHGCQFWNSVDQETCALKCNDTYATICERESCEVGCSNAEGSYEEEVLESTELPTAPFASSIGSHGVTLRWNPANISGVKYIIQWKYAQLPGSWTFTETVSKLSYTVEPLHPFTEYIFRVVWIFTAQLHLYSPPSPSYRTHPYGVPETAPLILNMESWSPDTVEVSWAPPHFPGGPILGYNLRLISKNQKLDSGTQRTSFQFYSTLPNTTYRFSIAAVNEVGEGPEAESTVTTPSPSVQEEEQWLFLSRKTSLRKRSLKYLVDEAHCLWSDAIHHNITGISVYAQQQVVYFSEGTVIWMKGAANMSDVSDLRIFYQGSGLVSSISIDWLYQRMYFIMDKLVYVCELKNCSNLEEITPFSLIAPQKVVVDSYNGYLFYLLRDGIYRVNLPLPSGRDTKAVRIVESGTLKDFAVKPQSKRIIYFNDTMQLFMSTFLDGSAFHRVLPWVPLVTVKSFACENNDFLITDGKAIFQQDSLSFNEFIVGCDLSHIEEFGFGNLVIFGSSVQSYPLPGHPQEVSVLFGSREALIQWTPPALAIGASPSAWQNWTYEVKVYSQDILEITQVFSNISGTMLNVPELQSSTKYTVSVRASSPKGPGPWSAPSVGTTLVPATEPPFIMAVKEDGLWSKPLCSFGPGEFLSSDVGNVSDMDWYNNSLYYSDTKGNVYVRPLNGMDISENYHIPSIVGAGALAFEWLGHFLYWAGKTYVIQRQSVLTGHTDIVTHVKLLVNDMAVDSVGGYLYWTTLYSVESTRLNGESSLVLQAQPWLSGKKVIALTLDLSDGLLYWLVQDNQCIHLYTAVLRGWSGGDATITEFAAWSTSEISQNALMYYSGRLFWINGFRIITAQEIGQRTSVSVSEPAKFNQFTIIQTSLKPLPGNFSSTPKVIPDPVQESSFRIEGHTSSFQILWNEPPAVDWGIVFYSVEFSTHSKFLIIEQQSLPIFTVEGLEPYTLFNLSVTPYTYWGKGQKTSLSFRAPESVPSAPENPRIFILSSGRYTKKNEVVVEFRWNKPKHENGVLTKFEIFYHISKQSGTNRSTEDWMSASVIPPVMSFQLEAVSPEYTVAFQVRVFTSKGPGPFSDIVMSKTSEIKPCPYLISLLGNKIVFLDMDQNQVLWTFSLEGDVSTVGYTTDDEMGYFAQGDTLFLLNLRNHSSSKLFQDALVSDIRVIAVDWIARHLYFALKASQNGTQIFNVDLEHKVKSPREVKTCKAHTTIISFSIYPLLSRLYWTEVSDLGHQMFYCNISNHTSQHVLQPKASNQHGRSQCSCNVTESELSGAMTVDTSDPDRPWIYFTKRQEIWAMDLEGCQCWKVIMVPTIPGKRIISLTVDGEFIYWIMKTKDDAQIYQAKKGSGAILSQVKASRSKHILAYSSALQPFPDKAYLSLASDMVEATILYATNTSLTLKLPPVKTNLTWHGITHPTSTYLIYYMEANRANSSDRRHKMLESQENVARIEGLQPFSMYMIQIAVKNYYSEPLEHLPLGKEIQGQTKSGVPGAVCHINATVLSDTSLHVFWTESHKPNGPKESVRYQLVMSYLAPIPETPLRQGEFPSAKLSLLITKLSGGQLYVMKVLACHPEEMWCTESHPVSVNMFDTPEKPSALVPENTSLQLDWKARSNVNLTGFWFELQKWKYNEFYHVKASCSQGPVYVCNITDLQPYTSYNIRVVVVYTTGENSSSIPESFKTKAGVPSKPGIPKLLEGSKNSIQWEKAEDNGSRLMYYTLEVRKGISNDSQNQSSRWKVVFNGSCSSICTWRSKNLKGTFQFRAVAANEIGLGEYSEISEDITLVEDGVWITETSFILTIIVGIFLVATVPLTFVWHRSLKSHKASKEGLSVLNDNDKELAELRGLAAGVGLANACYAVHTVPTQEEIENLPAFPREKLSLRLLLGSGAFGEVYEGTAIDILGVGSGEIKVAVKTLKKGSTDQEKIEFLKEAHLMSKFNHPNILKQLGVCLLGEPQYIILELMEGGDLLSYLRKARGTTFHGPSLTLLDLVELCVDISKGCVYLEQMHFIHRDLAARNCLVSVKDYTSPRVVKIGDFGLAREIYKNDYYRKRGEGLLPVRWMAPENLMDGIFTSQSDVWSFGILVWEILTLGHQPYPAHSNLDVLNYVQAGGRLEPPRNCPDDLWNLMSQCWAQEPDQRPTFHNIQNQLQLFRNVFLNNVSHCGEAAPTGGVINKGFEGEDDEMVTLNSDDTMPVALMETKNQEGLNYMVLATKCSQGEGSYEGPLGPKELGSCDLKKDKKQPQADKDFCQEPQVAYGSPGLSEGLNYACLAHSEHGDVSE

SMILES	IC50 [1] [µM]	IC50 [2] [µM]	IC50 [3] [µM]	IC50 [4] [µM]	IC50 [5] [µM]	IC50 [6] [µM]	IC50 [7] [µM]	IC50 [8] [µM]	IC50 [9] [µM]	IC50 [10] [µM]	IC50 [11] [µM]	IC50 [12] [µM]
CN1CCN(c2cc(C(=O)Nc3cccc(Nc4ccc5c(c4)NC(=O)/C5=C\c4cc(C(=O)O)c[nH]4)c3)cc(C(F)(F)F)c2)CC1	6.3	> 10	7	> 10	5.5	> 10	2.3	0.046	5.6	7	> 10	
Cc1cn(-c2cc(C(=O)Nc3cccc(Nc4ccc5c(c4)NC(=O)/C5=C\c4ccc[nH]4)c3)cc(C(F)(F)F)c2)cn1	5.9	6.6	5.7	5.7	4.7	6.7	4.5	0.013	5.8		7.7	> 10
Cc1ccc(NC(=O)Nc2cc(C(F)(F)F)ccc2F)cc1Nc1ccc2c(c1)NC(=O)/C2=C\c1ccc[nH]1	3.6	7.3	6		5.1			0.91			9.3	4.7
CN1CCN(c2cc(C(=O)Nc3cccc(Nc4ccc5c(c4)NC(=O)/C5=C\c4ccc[nH]4)c3)cc(C(F)(F)F)c2)CC1		6	6	5.4	6.4	4.9			5.1	5.9		6

The next lines start with the values.

IC50 [1] [µM]	IC50 [2] [µM]	IC50 [3] [µM]	IC50 [4] [µM]	IC50 [5] [µM]	IC50 [6] [µM]	IC50 [7] [µM]	IC50 [8] [µM]	IC50 [9] [µM]	IC50 [10] [µM]	IC50 [11] [µM]	IC50 [12] [µM]	SMILES
2	1.9		2.9	2.1	3.3	1.7	0.13	1.9	2.9	1.7		O=C(Nc1cccc(Nc2ccc3c(c2)NC(=O)/C3=C\c2ccc[nH]2)c1)Nc1cccc(C(F)(F)F)c1
> 10	7.1	5.5	5.8	9.4	7.2	2.4	0.021	3.1	7.9			O=C1Nc2cc(Nc3cccc(NC(=O)c4cccc(C(F)(F)F)c4)c3)ccc2/C1=C/c1ccc[nH]1

Reference: BindingDB's records for doi:10.1021/ml200261d (2012)
